Measurements taken from ChEMBL document CHEMBL2311435, “Development of 18F-labeled picolinamide probes for PET imaging of malignant melanoma” (J Med Chem, 2013).

System: Mus musculus
Experiment: Biodistribution in tumor of C57BL/6 mouse xenografted with mouse B16F10 cells at 3.7 MBq, iv after 2 hrs by gamma-scintillation counting analysis
Assay type: ADME, organism-based, Neoplasm, B16-F10
Details: in vivo
Summary of the method: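 1.0 × 10^6 B16F10 cells in PBS injected subcutaneously into the right shoulder of C57BL/6 mice, grown to 0.5 cm (~10 day). Tail-vein injection of about 3.7 MBq (100 μCi) 18F probe in PBS (0.1 M, pH 7.4). Killed at 1.0 or 2.0 h p.i. (n = 4 per group). Tissues excised, weighed and gamma-counted; uptake expressed as %ID/g, mean ± SD.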

SMILES: CCN(CC)CCNC(=O)c1ccc([18F])cc1
- Drug uptake: 5.94 % ID/g
